Converted amounts (≈) assume the structure as drawn.
Legend:
Type in all cases: functional
Talaromyces marneffei = experiment: Antifungal activity against recultured Penicillium marneffei after 3 to 4 days by serial plate dilution method; conditions: for MIC: Talaromyces marneffei
Outline: (§1)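 Sabouraud agar made from peptone, glucose and agar in water, pH 5.7. Fungal spores suspended in normal saline and used to lawn the plates, which were dried 1 h at 37 °C. Wells punched and compounds added in DMSO, with a DMSO solvent control. Triplicate plates held at 37 °C for 3–4 days. Read-out is inhibition zone diameter.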

Aspergillus flavus = experiment: Antifungal activity against Aspergillus flavus NCIM 524 after 3 to 4 days by serial plate dilution method; conditions: for MIC: Aspergillus flavus, NCIM 524; outline: as §1
Candida albicans = experiment: Antifungal activity against Candida albicans after 3 to 4 days by serial plate dilution method; conditions: for MIC: Candida albicans; outline: as §1
Aspergillus fumigatus = experiment: Antifungal activity against Aspergillus fumigatus NCIM 902 after 3 to 4 days by serial plate dilution method; conditions: for MIC: Aspergillus fumigatus, NCIM 902; outline: as §1
[1] = test system: Trichophyton mentagrophytes; experiment: Antifungal activity against recultured Trichophyton mentagrophytes after 3 to 4 days by serial plate dilution method; conditions: for MIC: Trichophyton mentagrophytes; outline: as §1
Escherichia coli = experiment: Antibacterial activity against Escherichia coli ATTC 25922 after 3 to 4 days by serial plate dilution method; conditions: for MIC: Escherichia coli, ATTC 25922
Outline: (§2)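 Serial dilutions in Mueller-Hinton broth in tubes, pH adjusted to 5.0 with phosphate buffer. Inoculated with a standardized bacterial suspension and incubated 16–18 h at 37 °C. MIC is the lowest concentration with no visible growth, tested over 6.25–100 µg/mL. Zones come from an agar well diffusion assay: compounds in DMSO are added to wells in seeded agar, DMSO control, triplicate plates, 37 °C for 3–4 days, inhibition zone diameter in mm.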

Pseudomonas aeruginosa = experiment: Antibacterial activity against Pseudomonas aeruginosa ATCC 27853 after 3 to 4 days by serial plate dilution method; conditions: for MIC: Pseudomonas aeruginosa, ATCC 27853; outline: as §2
Staphylococcus aureus = experiment: Antibacterial activity against Staphylococcus aureus ATTC 25923 after 3 to 4 days by serial plate dilution method; conditions: for MIC: Staphylococcus aureus, ATTC 25923; outline: as §2
Streptococcus pyogenes = experiment: Antibacterial activity against Streptococcus pyogenes after 3 to 4 days by serial plate dilution method; conditions: for MIC: Streptococcus pyogenes; outline: as §2
Klebsiella pneumoniae = experiment: Antibacterial activity against recultured Klebsiella pneumoniae after 3 to 4 days by serial plate dilution method; conditions: for MIC: Klebsiella pneumoniae; outline: as §2

SMILES	diameter of the inhibition zone (DIZ) (Talaromyces marneffei) [mm]	MIC (Talaromyces marneffei) [µg/mL]	diameter of the inhibition zone (DIZ) (Aspergillus flavus) [mm]	MIC (Aspergillus flavus) [µg/mL]	diameter of the inhibition zone (DIZ) (Candida albicans) [mm]	MIC (Candida albicans) [µg/mL]	diameter of the inhibition zone (DIZ) (Aspergillus fumigatus) [mm]	MIC (Aspergillus fumigatus) [µg/mL]	diameter of the inhibition zone (DIZ) [1] [mm]	MIC [1] [µg/mL]	diameter of the inhibition zone (DIZ) (Escherichia coli) [mm]	MIC (Escherichia coli) [µg/mL]	diameter of the inhibition zone (DIZ) (Pseudomonas aeruginosa) [mm]	MIC (Pseudomonas aeruginosa) [µg/mL]	diameter of the inhibition zone (DIZ) (Staphylococcus aureus) [mm]	MIC (Staphylococcus aureus) [µg/mL]	diameter of the inhibition zone (DIZ) (Streptococcus pyogenes) [mm]	MIC (Streptococcus pyogenes) [µg/mL]	diameter of the inhibition zone (DIZ) (Klebsiella pneumoniae) [mm]	MIC (Klebsiella pneumoniae) [µg/mL]
Cc1cc(C2CCCCC2)n(O)c(=O)c1.NCCO [CICLOPIROX OLAMINE]	20	6.25	25	3.12	20	6.25	25	6.25	27	3.12	–	–	–	–	–	–	–	–	–	–
COc1ccc(N2CCN(Cc3cn(-c4cc(C)nc5ccc(OC)cc45)nn3)CC2)cc1	18	6.25 (≈ 14.1 µM)	14	6.25 (≈ 14.1 µM)	14	6.25 (≈ 14.1 µM)	16	6.25 (≈ 14.1 µM)	16	6.25 (≈ 14.1 µM)	20	6.25 (≈ 14.1 µM)	14	6.25 (≈ 14.1 µM)	16	6.25 (≈ 14.1 µM)	14	6.25 (≈ 14.1 µM)	16	6.25 (≈ 14.1 µM)
COc1ccc2nc(C)cc(-n3cc(CN4CCC(N5CCOCC5)CC4)nn3)c2c1	<10	50 (≈ 118 µM)	11	12.5 (≈ 29.6 µM)	<10	50 (≈ 118 µM)	<10	50 (≈ 118 µM)	<10	50 (≈ 118 µM)	11	12.5 (≈ 29.6 µM)	10	12.5 (≈ 29.6 µM)	10	12.5 (≈ 29.6 µM)	12	12.5 (≈ 29.6 µM)	11	12.5 (≈ 29.6 µM)
COc1ccc2nc(C)cc(-n3cc(CN4CCN(C(C)=O)CC4)nn3)c2c1	16	6.25 (≈ 16.4 µM)	14	6.25 (≈ 16.4 µM)	10	6.25 (≈ 16.4 µM)	16	6.25 (≈ 16.4 µM)	14	6.25 (≈ 16.4 µM)	18	6.25 (≈ 16.4 µM)	14	6.25 (≈ 16.4 µM)	20	6.25 (≈ 16.4 µM)	16	6.25 (≈ 16.4 µM)	12	6.25 (≈ 16.4 µM)
COc1ccc2nc(C)cc(-n3cc(CN4CCCCC4)nn3)c2c1	12	12.5 (≈ 37 µM)	10	12.5 (≈ 37 µM)	10	12.5 (≈ 37 µM)	10	12.5 (≈ 37 µM)	10	12.5 (≈ 37 µM)	10	12.5 (≈ 37 µM)	<10	50 (≈ 148 µM)	<10	50 (≈ 148 µM)	10	12.5 (≈ 37 µM)	<10	50 (≈ 148 µM)
COc1ccc2nc(C)cc(-n3cc(CN(C)C4CCCCC4)nn3)c2c1	<10	50 (≈ 137 µM)	<10	50 (≈ 137 µM)	<10	50 (≈ 137 µM)	<10	50 (≈ 137 µM)	<10	50 (≈ 137 µM)	<10	50 (≈ 137 µM)	<10	50 (≈ 137 µM)	<10	50 (≈ 137 µM)	<10	50 (≈ 137 µM)	<10	50 (≈ 137 µM)
COc1ccc2nc(C)cc(-n3cc(CNC4CCCCC4)nn3)c2c1	10	12.5 (≈ 35.6 µM)	12	12.5 (≈ 35.6 µM)	11	12.5 (≈ 35.6 µM)	<10	25 (≈ 71.1 µM)	<10	25 (≈ 71.1 µM)	10	12.5 (≈ 35.6 µM)	11	12.5 (≈ 35.6 µM)	<10	25 (≈ 71.1 µM)	12	12.5 (≈ 35.6 µM)	10	12.5 (≈ 35.6 µM)
COc1ccc2nc(C)cc(-n3cc(CN4CCN(C)CC4)nn3)c2c1	16	6.25 (≈ 17.7 µM)	16	6.25 (≈ 17.7 µM)	14	6.25 (≈ 17.7 µM)	18	6.25 (≈ 17.7 µM)	14	6.25 (≈ 17.7 µM)	20	6.25 (≈ 17.7 µM)	14	6.25 (≈ 17.7 µM)	16	6.25 (≈ 17.7 µM)	16	6.25 (≈ 17.7 µM)	14	6.25 (≈ 17.7 µM)
O=C(O)c1cn(C2CC2)c2cc(N3CCNCC3)c(F)cc2c1=O [CIPROFLOXACIN]	–	–	–	–	–	–	–	–	–	–	30	–	16	–	22	–	25	6.25 (≈ 18.9 µM)	23	6.25 (≈ 18.9 µM)
COc1ccc2nc(C)cc(-n3cc(CN4CCN(c5ccc(C)cc5)CC4)nn3)c2c1	<10	25 (≈ 58.3 µM)	12	12.5 (≈ 29.2 µM)	12	12.5 (≈ 29.2 µM)	10	12.5 (≈ 29.2 µM)	12	12.5 (≈ 29.2 µM)	<10	50 (≈ 117 µM)	<10	50 (≈ 117 µM)	<10	50 (≈ 117 µM)	<10	50 (≈ 117 µM)	<10	50 (≈ 117 µM)
COc1ccc2nc(C)cc(-n3cc(CNC4CC4)nn3)c2c1	18	6.25 (≈ 20.2 µM)	14	6.25 (≈ 20.2 µM)	13	6.25 (≈ 20.2 µM)	18	6.25 (≈ 20.2 µM)	15	6.25 (≈ 20.2 µM)	16	6.25 (≈ 20.2 µM)	12	6.25 (≈ 20.2 µM)	16	6.25 (≈ 20.2 µM)	12	6.25 (≈ 20.2 µM)	18	6.25 (≈ 20.2 µM)
CCN(CC)Cc1cn(-c2cc(C)nc3ccc(OC)cc23)nn1	<10	25 (≈ 76.8 µM)	11	12.5 (≈ 38.4 µM)	11	12.5 (≈ 38.4 µM)	10	12.5 (≈ 38.4 µM)	10	12.5 (≈ 38.4 µM)	14	6.25 (≈ 19.2 µM)	12	6.25 (≈ 19.2 µM)	12	6.25 (≈ 19.2 µM)	14	6.25 (≈ 19.2 µM)	12	6.25 (≈ 19.2 µM)
COc1ccc2nc(C)cc(-n3cc(CN(C)C)nn3)c2c1	18	6.25 (≈ 21 µM)	12	6.25 (≈ 21 µM)	10	6.25 (≈ 21 µM)	16	6.25 (≈ 21 µM)	10	6.25 (≈ 21 µM)	14	6.25 (≈ 21 µM)	14	6.25 (≈ 21 µM)	16	6.25 (≈ 21 µM)	14	6.25 (≈ 21 µM)	16	6.25 (≈ 21 µM)

Source: ChEMBL document CHEMBL1240415, “Design, synthesis and antimicrobial activities of some new quinoline derivatives carrying 1,2,3-triazole moiety” (2010)
